Assay results as given in ChEMBL document CHEMBL3853325, “Identification of Inhibitors for the DEDDh Family of Exonucleases and a Unique Inhibition Mechanism by Crystal Structure Analysis of CRN-4 Bound with 2-Morpholin-4-ylethanesulfonate (MES)” (J Med Chem, 2016).
Activity calls are given as the source filed them. The calls are words filed in the database; no cut-off is given here.

Legend:
Mammarenavirus lassaense [1] = experiment: (§1) Inhibition of Lassa virus N-terminal His-tagged NP exonuclease domain (342 to 569 residues) expressed in Escherichia coli Tuner (DE3) using 3'-overhang 4-nucleotide stem-loop RNA preincubated for 10 mins followed by substrate addition measured after 60 mins by PAGE based […]
How it was run: (§2)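 Purified NP exonuclease domain (2 μM), alone or with inhibitor, was incubated with 1 μM 5′-FAM-labelled RNA (20-nt ssRNA or stem-loop with 4-nt 3′ overhang). Buffer: 120 mM NaCl, 2 mM MgCl2, 20 mM Tris-HCl pH 7.0, ±10% DMSO, room temperature, 60 min. Products were run on 20% denaturing gels under UV. Cleavage was quantified across inhibitor concentrations to calculate IC50.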

[2] = biological target: T1, 3'-5' exonuclease crn-4 (Caenorhabditis elegans) (UniProt Q10905); experiment: (§3) Inhibition of GST-tagged Caenorhabditis elegans CRN-4 exonuclease activity expressed in Escherichia coli BL21 (DE3) pLysS preincubated for 10 mins followed by [gamma-32P]ATP labelled 11-nucleotide ssRNA substrate addition for 30 mins by PAGE based autoradiography
T1 sequence (whole entry): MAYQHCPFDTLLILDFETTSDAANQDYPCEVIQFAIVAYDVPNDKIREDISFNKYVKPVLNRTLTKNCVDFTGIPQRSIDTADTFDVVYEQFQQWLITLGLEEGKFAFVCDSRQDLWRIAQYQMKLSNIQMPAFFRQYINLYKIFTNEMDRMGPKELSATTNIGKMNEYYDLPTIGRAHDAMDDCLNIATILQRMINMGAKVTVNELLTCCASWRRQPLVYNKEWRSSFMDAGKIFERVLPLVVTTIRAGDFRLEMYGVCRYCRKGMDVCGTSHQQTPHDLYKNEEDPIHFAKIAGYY

[3] = biological target: T2, Ribonuclease T (Escherichia coli (strain K12)) (UniProt P30014); experiment: (§4) Inhibition of N-terminal His-tagged recombinant Escherichia coli K-12 RNase T exonuclease activity expressed in Escherichia coli BL21-CodonPlus(DE3)-RIPL preincubated for 10 mins followed by [gamma-32P]ATP labelled 11-nucleotide ssDNA substrate addition for 40 mins by PAGE based autoradiography
T2 sequence (whole entry): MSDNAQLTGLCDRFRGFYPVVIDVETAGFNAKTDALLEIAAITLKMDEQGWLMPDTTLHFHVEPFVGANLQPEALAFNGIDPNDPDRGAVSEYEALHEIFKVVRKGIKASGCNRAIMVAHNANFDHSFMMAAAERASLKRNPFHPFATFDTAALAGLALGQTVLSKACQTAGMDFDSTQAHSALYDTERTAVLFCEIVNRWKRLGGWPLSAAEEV

Mammarenavirus lassaense [4] = experiment: Inhibition of Lassa virus N-terminal His-tagged NP exonuclease domain (342 to 569 residues) expressed in Escherichia coli Tuner (DE3) using FAM-labeled 20-nucleotide ssRNA preincubated for 10 mins followed by substrate addition measured after 60 mins by PAGE based […]; how it was run: as §2
[5] = biological target: T1, 3'-5' exonuclease crn-4 (Caenorhabditis elegans); experiment: (§5) Inhibition of 5'-[gamma-32P]ATP-labelled 11-nucleotide ssRNA binding to Caenorhabditis elegans GST-tagged CRN-4 expressed in Escherichia coli BL21 (DE3) pLysS at 1 mM preincubated for 10 mins followed by substrate addition measured after 20 mins by TBE gel electrophoresis mobility shift assay
How it was run: (§6)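 Gel-shift assay. Inhibitor was mixed with protein (CRN-4 or RNase T) for 10 min at room temperature, then 20 nM 5′-32P-labelled 11-nt substrate was added (RNA for CRN-4, DNA for RNase T). Buffer: 50 mM Tris-HCl pH 7.0, 120 mM NaCl, 10 mM EGTA, 40 mM EDTA, ±10% DMSO, 20 min at room temperature. Complexes were resolved on 20% TBE gels and read by phosphorimaging.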

[6] = as §1; parameters: species or system Mammarenavirus lassaense; how it was run: as §2
[7] = biological target: T2, Ribonuclease T (Escherichia coli (strain K12)); experiment: (§7) Inhibition of 5'-[gamma-32P]ATP-labelled 11-nucleotide ssDNA binding to recombinant Escherichia coli K-12 N-terminal His-tagged RNase T expressed in Escherichia coli BL21-CodonPlus(DE3)-RIPL at 1 mM preincubated for 10 mins followed by substrate addition measured after 20 mins by TBE gel electrophoresis mobility shift assay; how it was run: as §6
[8] = biological target: Ribonuclease T (Escherichia coli (strain K12)) (UniProt P30014); experiment: as §7; how it was run: as §6; remark: listed apart in the source
[9] = biological target: 3'-5' exonuclease crn-4 (Caenorhabditis elegans) (UniProt Q10905); experiment: as §3; remark: listed apart in the source
[10] = biological target: Ribonuclease T (Escherichia coli (strain K12)) (UniProt P30014); experiment: as §4; remark: listed apart in the source
[11] = biological target: 3'-5' exonuclease crn-4 (Caenorhabditis elegans) (UniProt Q10905); experiment: as §5; how it was run: as §6; remark: listed apart in the source
Geobacillus phage GBSV1 = experiment: Inhibition of recombinant GST-fused Geobacillus phage GBSV1-NSN expressed in Escherichia coli BL21 (DE3) at 10 mM using RNA/DNA as substrate after 15 mins by spectrophotometry relative to control

| Molecule | INH (Mammarenavirus lassaense [1]) [mM] | INH [2] [mM] | INH [3] [mM] | INH (Mammarenavirus lassaense [4]) [mM] | inhibition [5] | IC50 [6] [µM] | inhibition (Mammarenavirus lassaense [1]) | inhibition [7] | inhibition [8] | INH [9] [mM] | INH [10] [mM] | inhibition [11] | inhibition (Geobacillus phage GBSV1) [%] |
| --- | --- | --- | --- | --- | --- | --- | --- | --- | --- | --- | --- | --- | --- |
| O=C(O)c1cc2cccc([N+](=O)[O-])c2[nH]1 | 1 | > 1 | 1 | 1 | – | – | – | – | – | – | – | – | – |
| O=C(N[C@H](CC1CCCCC1)C(=O)O)OCC1c2ccccc2-c2ccccc21 | 1 | 1 | 1 | 1 | Active | – | – | – | – | – | – | – | – |
| O=C(O)C1=CC(=C(c2ccc(O)c(C(=O)O)c2)c2ccc(O)c(C(=O)O)c2)C=CC1=O [AURINTRICARBOXYLIC ACID] | 0.01 | 0.1 | 0.01 | 0.01 | Active | 6.8 | Dose-dependent effect | Active | – | – | – | – | – |
| p-Chloromercuribenzenesulfonate | 1 | – | – | 1 | – | – | – | – | Active | 0.01 | 0.01 | Active | – |
| O=C(O)c1cc(SSc2ccc([N+](=O)[O-])c(C(=O)O)c2)ccc1[N+](=O)[O-] | 1 | 0.1 | 0.1 | 1 | Active | – | – | Active | – | – | – | – | – |
| O=C(O)c1ccc(Nc2nc(Cl)nc(Cl)n2)cc1-c1c2ccc(=O)cc-2oc2cc(O)ccc12 | 1 | 1 | 1 | 1 | – | – | – | – | – | – | – | – | – |
| O=S(=O)(O)c1cc(O)c2c(O)c(/N=N/c3cccc4ccccc34)c(S(=O)(=O)O)cc2c1 | 0.1 | 0.01 | 0.1 | 0.1 | Active | 66.2 | Dose-dependent effect | – | – | – | – | – | – |
| O=C(O)CC(O)(CC(=O)O)C(=O)O | 1 | > 1 | 1 | 1 | – | – | – | – | – | – | – | – | 40 |
